# In ChEMBL document CHEMBL4837227, “Discovery and development of 2-aminobenzimidazoles as potent antimalarials” (Eur J Med Chem, 2021):
# Activity calls are given as the source filed them. No cut-off for these calls is given here.
# Assays:
# Plasmodium falciparum [1] = experiment: Antimalarial activity against Plasmodium falciparum 3D7 assessed as reduction in parasite growth measured after 72 hrs by Monash assay based fluorescence analysis; assay type: functional, organism-based; settings: 3D7, 72 h
# Method in brief: (§1)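 Asynchronous P. falciparum cultures were grown continuously in complete RPMI with 25 mM HEPES, 0.5% Albumax II, 0.37 mM hypoxanthine and 2.0 g/l bicarbonate. They were exposed to serially diluted compound for 72 h. Controls were DMSO (0.01%) and a reference positive control. Fluorescence was read after 2 h in the dark at room temperature. IC50 is mean SEM from technical duplicate or triplicate, at least three biological replicates.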
# Plasmodium falciparum [2] = experiment: Antiplasmodial activity against PfATP4 inhibitor SJ557733-resistant Plasmodium falciparum Dd2 assessed as reduction in parasite growth incubated for 72 hrs by Griffith assay based fluorescence analysis; assay type: functional, organism-based; settings: Dd2, 72 h
# Method in brief: (§2)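 22-point dose-response, 3 per log, final 40 µM top, 0.4% DMSO. 72 h at 37 °C under 90% N2/5% CO2/5% O2. DAPI stain, confocal imaging. IC50 from 4-parameter fit normalised to in-plate puromycin and DMSO controls.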
# Plasmodium falciparum [3] = experiment: Selectivity index, ratio of IC50 for antimalarial activity against PfATP4 inhibitor SJ557733-resistant Plasmodium falciparum Dd2 to IC50 of antimalarial activity against Plasmodium falciparum Dd2; assay type: functional
# Plasmodium falciparum [4] = experiment: Antimalarial activity against synchronous ring stage of Plasmodium falciparum Dd2 assessed as parasite growth inhibition incubated for 72 hrs by Griffith assay based fluorescence analysis; assay type: functional, organism-based; settings: Dd2, 72 h; method in brief: as §2
# Plasmodium falciparum [5] = experiment: Antimalarial activity against synchronous ring stage of Plasmodium falciparum 3D7 assessed as parasite growth inhibition incubated for 72 hrs by Griffith assay based fluorescence analysis; assay type: functional, organism-based; settings: 3D7, 72 h; method in brief: as §2
# [6] = Selectivity index, ratio of IC50 for antimalarial activity against Plasmodium falciparum Dd2 to IC50 of antimalarial activity against Plasmodium falciparum 3D7; assay type: functional
# [7] = test system: Plasmodium falciparum 3D7; experiment: Binding affinity to Plasmodium falciparum 3D7 AMA1 (104 to 438 residues) expressed in Escherichia coli BL21(DE3) by surface plasmon resonance assay
# [8] = Metabolic stability in human liver microsomes assessed as intrinsic clearance at 1 uM measured per mg protein after 60 mins in presence of NADPH regenerating system by LC-MS analysis; assay type: ADME, Microsome; settings: read-out: CLH
# Method in brief: (§3)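 Compound was incubated at 37 °C with liver microsomes at 0.4 mg/mL protein. The reaction was started with an NADPH-regenerating system and quenched at time points over 60 min with acetonitrile containing diazepam as internal standard. No-NADPH controls were quenched at 2, 30 and 60 min.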
# Plasmodium falciparum [9] = experiment: Antimalarial activity against artemisinin-resistant Plasmodium falciparum Cam3.II^C580Y expressing K13 mutant assessed as reduction in parasite growth measured after 72 hrs by Monash assay based fluorescence analysis; assay type: functional, organism-based
# Method in brief: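 Asynchronous culture, 72 h compound exposure. Compounds prepared at […] (twice the top concentration) in complete RPMI (25 mM HEPES, 0.5% Albumax II, 0.37 mM hypoxanthine, sodium bicarbonate), then serially diluted. Fluorescence read after 2 h room-temperature dark incubation. Negative control 0.01% DMSO. IC50 as mean SEM, n ≥ 3 biological replicates, each in technical duplicate or triplicate.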
# [10] = Metabolic stability in mouse liver microsomes assessed as half-life at 1 uM measured for 60 mins in presence of NADPH regenerating system by LC-MS analysis; assay type: ADME, Microsome; method in brief: as §3
# [11] = Metabolic stability in mouse liver microsomes assessed as intrinsic clearance at 1 uM measured per mg protein for 60 mins in presence of NADPH regenerating system by LC-MS analysis; assay type: ADME, Microsome; settings: read-out: CLH; method in brief: as §3
# [12] = Selectivity index, ratio of IC50 for cytotoxicity against human HEK293 cells to antiplasmodial activity against Plasmodium falciparum 3D7; assay type: toxicity, cell-based; settings: read-out: Ratio IC50
# HEK293 = experiment: Cytotoxicity against human HEK293 cells assessed as reduction in cell viability at 50 uM measured after 24 hrs by MTT assay; settings: hek293, 24 h
# [13] = Kinetic solubility of the compound at pH 6.5 measured after 30 mins by nephelometry; settings: buffer, read-out: Kinetic_solubility
# Plasmodium falciparum [14] = experiment: Antimalarial activity against artemisinin-sensitive Plasmodium falciparum Cam3.II^rev expressing wild type K13 assessed as reduction in parasite growth measured after 72 hrs by Monash assay based fluorescence analysis; assay type: functional, organism-based; method in brief: as §1
# [15] = Kinetic solubility of the compound at pH 2 measured after 30 mins by nephelometry; assay type: physicochemical; settings: buffer, read-out: Kinetic_solubility
# Method in brief: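 Compound in DMSO was spiked into 0.01 M HCl (pH ~2.0) at a final DMSO of 1%. After 30 min, nephelometry gave a solubility range.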
# [16] = Metabolic stability in human liver microsomes assessed as half-life at 1 uM measured for 60 mins in presence of NADPH regenerating system by LC-MS analysis; assay type: ADME, Microsome; method in brief: as §3
smiles,measurement,setting,value
Nc1nc2ccccc2n1-c1cccc(F)c1O,IC50,Plasmodium falciparum [1],> 500 nM
N#Cc1cc(NC(=O)[C@H]2c3ccccc3C(=O)N(CC(F)(F)F)[C@@H]2c2cccnc2)ccc1F [SJ-733],IC50,Plasmodium falciparum [2],> 8000 nM
same,Ratio IC50,Plasmodium falciparum [3],> 135
same,IC50,Plasmodium falciparum [4],58.7 nM
COc1ccc2nc3cc(Cl)ccc3c(Nc3cc(CN4CCCC4)c(O)c(CN4CCCC4)c3)c2n1 [PYRONARIDINE],IC50,Plasmodium falciparum [5],7.4 nM
same,Ratio IC50,[6],1.1
same,IC50,Plasmodium falciparum [4],8.3 nM
COc1ccc(-n2c(N)nc3ccccc32)cc1,IC50,Plasmodium falciparum [1],> 500 nM
same,Activity,[7],inactive
Oc1ccccc1-n1c(NCC2CCCCC2)nc2ccccc21,IC50,Plasmodium falciparum [1],224 nM
COc1cccc(O)c1-n1c(N)nc2ccccc21,IC50,Plasmodium falciparum [1],183 nM
Cc1ccc(O)c(-n2c(N)nc3ccccc32)c1,IC50,Plasmodium falciparum [1],56 nM
Nc1nc2cccnc2n1-c1ccccc1O,IC50,Plasmodium falciparum [1],> 500 nM
COc1ccc(C[C@H](N)C(=O)N[C@H]2[C@@H](O)[C@H](n3cnc4c(N(C)C)ncnc43)O[C@@H]2CO)cc1 [PUROMYCIN],IC50,Plasmodium falciparum [5],149 nM
same,Ratio IC50,[6],0.8
same,IC50,Plasmodium falciparum [4],114 nM
Oc1ccccc1-n1c(NCc2ccccc2)nc2ccccc21,IC50,Plasmodium falciparum [1],> 500 nM
CC(C)CNc1nc2ccccc2n1-c1ccccc1O,IC50,Plasmodium falciparum [1],356 nM
COc1ccc(O)c(-n2c(N)nc3ccccc32)c1,IC50,Plasmodium falciparum [1],> 500 nM
Nc1ccccc1-n1c(S)nc2ccccc21,IC50,Plasmodium falciparum [1],> 500 nM
Nc1nc2ccccc2n1CCO,IC50,Plasmodium falciparum [1],> 500 nM
CCCCNc1nc2ccccc2n1-c1ccccc1O,IC50,Plasmodium falciparum [1],278 nM
Oc1ccccc1-n1cnc2ccccc21,IC50,Plasmodium falciparum [1],> 500 nM
Nc1nc2ccccc2n1-c1ccc2cccnc2c1O,IC50,Plasmodium falciparum [1],> 500 nM
Nc1nc2ccccc2n1-c1c(O)cccc1F,IC50,Plasmodium falciparum [1],321 nM
Nc1nc2ccccc2n1[C@H]1CCC[C@@H]1O,IC50,Plasmodium falciparum [1],> 500 nM
COc1cccc(-n2c(N)nc3ccccc32)c1,IC50,Plasmodium falciparum [1],> 500 nM
same,Activity,[7],inactive
Nc1nn(-c2ccccc2O)c2ccccc12,IC50,Plasmodium falciparum [1],> 500 nM
Nc1nc2ccccc2n1[C@H]1CCCC[C@@H]1O,IC50,Plasmodium falciparum [1],> 500 nM
COc1ccc(-n2c(N)nc3ccccc32)c(O)c1,IC50,Plasmodium falciparum [1],43 nM
same,microsomal CLint at 1 µM,[8],14 µL/min/mg
same,IC50,Plasmodium falciparum [9],168 nM
same,half-life at 1 µM,[10],0.1 h
same,microsomal CLint at 1 µM,[11],271 µL/min/mg
same,selectivity ratio,[12],> 1000
same,Activity,HEK293,Non-Toxic
same,solubility kinetic at 0.5 h,[13],50 µg/mL
same,IC50,Plasmodium falciparum [14],212 nM
same,solubility kinetic at 0.5 h,[15],> 100 µg/mL
same,half-life at 1 µM,[16],2.07 h
Nc1nc2ccccc2n1-c1ccc(F)cc1O,IC50,Plasmodium falciparum [1],188 nM
Oc1ccccc1-n1c(NCC2CC2)nc2ccccc21,IC50,Plasmodium falciparum [1],> 500 nM
Nc1nc2ccccc2n1-c1cnccc1O,IC50,Plasmodium falciparum [1],> 500 nM
Nc1ccccc1-n1c(O)nc2ccccc21,IC50,Plasmodium falciparum [1],> 500 nM
C[C@H]1[C@@H](O)O[C@@H]2O[C@@]3(C)CC[C@H]4[C@H](C)CC[C@@H]1[C@@]24OO3 [ARTENIMOL],IC50,Plasmodium falciparum [1],2 nM
same,IC50,Plasmodium falciparum [5],0.4 nM
same,Ratio IC50,[6],1.3
same,IC50,Plasmodium falciparum [4],0.6 nM
Nc1ncccc1-c1ccccc1O,IC50,Plasmodium falciparum [1],> 500 nM
Nc1nccnc1-c1ccccc1O,IC50,Plasmodium falciparum [1],> 500 nM
Nc1nc2ccccc2n1-c1cccc2cc[nH]c12,IC50,Plasmodium falciparum [1],> 500 nM
Nc1nc2ccccc2n1-c1ccc2ccccc2c1O,IC50,Plasmodium falciparum [1],38 nM
same,IC50,Plasmodium falciparum [9],114 nM
same,selectivity ratio,[12],> 1000
same,Activity,HEK293,Non-Toxic
same,IC50,Plasmodium falciparum [14],105 nM
Nc1ccccc1-n1c(N)nc2ccccc21,IC50,Plasmodium falciparum [1],> 500 nM
same,Activity,[7],inactive
CCCNc1nc2ccccc2n1-c1ccccc1O,IC50,Plasmodium falciparum [1],> 500 nM
Cc1cc(O)c(-n2c(N)nc3ccccc32)cc1C,IC50,Plasmodium falciparum [1],6.4 nM
same,microsomal CLint at 1 µM,[8],13 µL/min/mg
same,IC50,Plasmodium falciparum [9],63 nM
same,half-life at 1 µM,[10],0.383 h
same,microsomal CLint at 1 µM,[11],76 µL/min/mg
same,selectivity ratio,[12],> 1000
same,Activity,HEK293,Non-Toxic
same,solubility kinetic at 0.5 h,[13],12.5 µg/mL
same,IC50,Plasmodium falciparum [14],47 nM
same,solubility kinetic at 0.5 h,[15],> 100 µg/mL
same,half-life at 1 µM,[16],2.15 h
Nc1nc2ccccc2n1-c1ncccc1O,IC50,Plasmodium falciparum [1],> 500 nM
Nc1nc2ccccc2n1-c1cccnc1O,IC50,Plasmodium falciparum [1],> 500 nM
CC(C)Nc1nc2ccccc2n1-c1ccccc1O,IC50,Plasmodium falciparum [1],> 500 nM
Nc1nc2ccccc2n1-c1ccccc1CO,IC50,Plasmodium falciparum [1],> 500 nM
same,Activity,[7],inactive
Cc1cccc(O)c1-n1c(N)nc2ccccc21,IC50,Plasmodium falciparum [1],135 nM
Nc1nc2ccccc2n1-c1ccc(Cl)cc1O,IC50,Plasmodium falciparum [1],164 nM
Nc1nc2ccccc2n1-c1cc(Cl)ccc1O,IC50,Plasmodium falciparum [1],162 nM
Nc1nc2ccccc2n1-c1cccc(O)c1,IC50,Plasmodium falciparum [1],> 500 nM
same,Activity,[7],inactive
Cc1cccc(-n2c(N)nc3ccccc32)c1O,IC50,Plasmodium falciparum [1],61 nM
CCNc1nc2ccccc2n1-c1ccccc1O,IC50,Plasmodium falciparum [1],> 500 nM
Cc1cc(C)c(O)c(-n2c(N)nc3ccccc32)c1,IC50,Plasmodium falciparum [1],23 nM
same,microsomal CLint at 1 µM,[8],10 µL/min/mg
same,IC50,Plasmodium falciparum [9],139 nM
same,half-life at 1 µM,[10],0.0667 h
same,microsomal CLint at 1 µM,[11],476 µL/min/mg
same,selectivity ratio,[12],> 1000
same,Activity,HEK293,Non-Toxic
same,solubility kinetic at 0.5 h,[13],12.5 µg/mL
same,IC50,Plasmodium falciparum [14],133 nM
same,solubility kinetic at 0.5 h,[15],> 100 µg/mL
same,half-life at 1 µM,[16],2.88 h
COc1cccc(-n2c(N)nc3ccccc32)c1O,IC50,Plasmodium falciparum [1],55 nM
Nc1nc2ccccc2n1-c1cccc2ccoc12,IC50,Plasmodium falciparum [1],> 500 nM
Nc1nc2ccccc2n1-c1cccc(Cl)c1O,IC50,Plasmodium falciparum [1],> 500 nM
Oc1ccccc1-n1c(NC2CCCCC2)nc2ccccc21,IC50,Plasmodium falciparum [1],333 nM
Nc1nc2ccccc2n1-c1ccccc1F,IC50,Plasmodium falciparum [1],> 500 nM
same,Activity,[7],inactive
Nc1nc2ccccc2n1-c1ccncc1O,IC50,Plasmodium falciparum [1],> 500 nM
Nc1nc2ccccc2n1-c1cc(F)ccc1O,IC50,Plasmodium falciparum [1],90 nM
Cc1ccc(-n2c(N)nc3ccccc32)cc1,IC50,Plasmodium falciparum [1],> 500 nM
same,Activity,[7],inactive
COc1ccccc1-n1c(N)nc2ccccc21,IC50,Plasmodium falciparum [1],> 500 nM
same,Activity,[7],inactive
Nc1nc2ccccc2n1-c1ccc(O)cc1,IC50,Plasmodium falciparum [1],> 500 nM
same,Activity,[7],inactive
Nc1ccc(-n2c(N)nc3ccccc32)cc1,IC50,Plasmodium falciparum [1],> 500 nM
same,Activity,[7],inactive
Nc1nc2ccccc2n1-c1c(O)cccc1Cl,IC50,Plasmodium falciparum [1],> 500 nM
N#Cc1ccc(-n2c(N)nc3ccccc32)cc1,IC50,Plasmodium falciparum [1],> 500 nM
same,Activity,[7],inactive
CCc1nc(N)nc(N)c1-c1ccc(Cl)cc1 [PYRIMETHAMINE],IC50,Plasmodium falciparum [5],4.7 nM
same,Ratio IC50,[6],> 8000
same,IC50,Plasmodium falciparum [4],> 40000 nM
